One assay has as its system Plasma. Kind of assay: Anticoagulant activity in human plasma assessed as concentration required to double the prothrombin based clotting time after 30 seconds. In kind it is functional. In short, it runs like this:
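Human plasma prothrombin-based clotting time; value is the inhibitor concentration that doubles the clotting time, averaged from two independent determinations.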

A further assay deals with Coagulation factor X (Homo sapiens, UniProt P00742).
The target in the next assay is Cytochrome P450 3A4 (Homo sapiens, UniProt P08684). The assay is described as follows: Inhibition of CYP3A4 using BFC as a substrate. The format is ADME.
Another assay concerns the target Cytochrome P450 2C19 (Homo sapiens, UniProt P33261). The assay is described as follows: Inhibition of CYP2C19. The format is ADME.
The next assay concerns the target Cytochrome P450 2C9 (Homo sapiens, UniProt P11712). Kind of assay: Inhibition of CYP2C9. The format is ADME.
For assay [1], the system named is Rattus norvegicus. The assay is described as follows: Ex vivo anticoagulant activity in Sprague-Dawley rat assessed as prolongation of prothrombin time at 30mg/kg, id after 120 mins. In kind it is functional. In outline:
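Anesthetized rats dosed intraduodenally at 30 mg/kg in 10% ethanol/90% PEG300, then a saline flush. Arterial blood drawn into 3.8% Na-citrate (1/10, v/v) before dosing and at 30, 60, 90 and 120 min. Ex vivo prothrombin time measured on a micro coagulation analyzer using Thromboplastin-C reagent.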

The subject of assay [2] is Rattus norvegicus. The assay is described as follows: Anticoagulant activity against Sprague-Dawley rat arterial thrombosis model induced by topical application of Fecl2. The format is functional. In outline:
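Rat carotid artery thrombosis: vehicle (PEG-400) or compound given by 1 mL/kg gavage at 0 min (5, 10, 15, 30 mg/kg; n = 5, 6, 6, 4; vehicle n = 8), with aspirin 10 mg/kg iv 15 min before FeCl2. Rats anesthetized at 30 min. 50% FeCl2 applied topically at 60 min for 10 min. Thrombus weight taken 1 h later. ANOVA with Dunnett's test.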

Each structure is given as a SMILES string.

Chain of Cytochrome P450 2C9 (P11712 whole entry): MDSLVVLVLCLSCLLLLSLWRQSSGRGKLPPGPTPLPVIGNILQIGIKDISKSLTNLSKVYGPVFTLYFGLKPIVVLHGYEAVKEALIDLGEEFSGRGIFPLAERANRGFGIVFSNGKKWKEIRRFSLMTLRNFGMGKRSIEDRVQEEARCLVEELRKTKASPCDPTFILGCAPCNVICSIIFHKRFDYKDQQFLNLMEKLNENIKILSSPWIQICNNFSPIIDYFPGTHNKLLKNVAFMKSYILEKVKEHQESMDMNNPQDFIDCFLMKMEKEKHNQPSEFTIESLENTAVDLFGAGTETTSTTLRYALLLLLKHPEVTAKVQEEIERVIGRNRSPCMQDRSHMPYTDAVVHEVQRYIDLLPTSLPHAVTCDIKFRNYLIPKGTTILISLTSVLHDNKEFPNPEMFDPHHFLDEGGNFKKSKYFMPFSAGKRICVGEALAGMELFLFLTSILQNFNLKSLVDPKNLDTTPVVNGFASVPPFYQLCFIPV
Chain of Cytochrome P450 2C19 (P33261 whole entry): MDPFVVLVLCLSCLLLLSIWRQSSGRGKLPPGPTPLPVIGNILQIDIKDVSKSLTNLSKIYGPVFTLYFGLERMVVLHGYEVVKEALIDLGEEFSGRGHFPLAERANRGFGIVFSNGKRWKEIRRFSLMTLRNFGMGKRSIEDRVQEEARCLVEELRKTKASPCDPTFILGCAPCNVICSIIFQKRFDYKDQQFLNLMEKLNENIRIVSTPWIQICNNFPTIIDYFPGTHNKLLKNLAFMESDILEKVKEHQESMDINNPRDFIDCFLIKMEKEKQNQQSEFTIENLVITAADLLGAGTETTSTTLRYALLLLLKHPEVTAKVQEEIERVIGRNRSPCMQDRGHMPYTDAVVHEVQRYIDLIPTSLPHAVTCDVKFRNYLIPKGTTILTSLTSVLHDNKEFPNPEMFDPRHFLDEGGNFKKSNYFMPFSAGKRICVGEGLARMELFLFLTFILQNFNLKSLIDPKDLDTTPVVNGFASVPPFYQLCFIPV
Chain of Cytochrome P450 3A4 (P08684 whole entry): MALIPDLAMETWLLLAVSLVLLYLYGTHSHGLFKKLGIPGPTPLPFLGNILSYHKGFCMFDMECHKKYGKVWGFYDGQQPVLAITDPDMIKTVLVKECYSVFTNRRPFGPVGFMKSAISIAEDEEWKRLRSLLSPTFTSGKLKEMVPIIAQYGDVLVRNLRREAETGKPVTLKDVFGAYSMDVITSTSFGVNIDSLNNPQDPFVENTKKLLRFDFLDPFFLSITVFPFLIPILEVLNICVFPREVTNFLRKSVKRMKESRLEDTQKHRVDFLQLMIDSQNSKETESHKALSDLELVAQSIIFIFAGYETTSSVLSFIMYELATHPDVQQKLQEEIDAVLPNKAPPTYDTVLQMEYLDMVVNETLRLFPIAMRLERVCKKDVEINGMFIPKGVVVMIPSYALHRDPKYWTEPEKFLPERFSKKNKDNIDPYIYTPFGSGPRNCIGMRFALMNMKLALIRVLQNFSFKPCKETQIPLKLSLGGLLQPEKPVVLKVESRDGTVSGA
Chain of Coagulation factor X (P00742 41-179 limits assumed): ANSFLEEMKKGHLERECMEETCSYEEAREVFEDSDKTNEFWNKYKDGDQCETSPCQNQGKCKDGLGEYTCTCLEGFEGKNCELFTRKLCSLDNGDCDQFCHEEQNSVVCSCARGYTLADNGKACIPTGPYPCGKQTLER
Chain of Coagulation factor X (P00742 235-488 limits assumed): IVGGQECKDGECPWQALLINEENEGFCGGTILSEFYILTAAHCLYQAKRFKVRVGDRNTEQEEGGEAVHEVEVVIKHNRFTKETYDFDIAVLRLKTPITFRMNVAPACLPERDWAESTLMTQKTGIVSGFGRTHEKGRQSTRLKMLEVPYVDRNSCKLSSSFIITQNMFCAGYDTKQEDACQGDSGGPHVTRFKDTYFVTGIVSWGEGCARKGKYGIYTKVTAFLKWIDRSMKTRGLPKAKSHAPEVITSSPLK

For `Cc1cc2cc(N/C(=N\C(=O)c3ccsc3)N[C@H]3CCCCN(CC(=O)N4CCCC4)C3=O)ccc2o1`, the Activity in the assay on Plasma was 19 µM.

For `Cc1cc2cc(N/C(=N\C(=O)c3ccoc3)N[C@H]3CCCCN(CC(=O)N4CCCC4)C3=O)ccc2o1`, the Activity with Plasma came out at 33 µM.

With `COC(=O)c1ccc(C(=O)/N=C(\Nc2ccc3oc(C)cc3c2)N[C@H]2CCCCN(CC(=O)N3CCCC3)C2=O)nc1`, the Activity with Plasma stood at 16 µM.

As usually defined, the IC50 is the concentration needed to halve the response being measured. Read a low IC50 as greater potency in that assay. Regarding `Cc1cc2cc(N/C(=N\S(=O)(=O)c3ccccc3)N[C@H]3CCCCN(CC(=O)N4CCCC4)C3=O)ccc2o1`, the IC50 against Coagulation factor X was determined as 0.024 µM. Moreover, in the assay on Plasma, the Activity was more than 50 µM.

As to `Cc1cc2cc(N/C(=N\C(=O)c3cnccn3)N[C@H]3CCCCN(CC(=O)N4CCCC4)C3=O)ccc2o1`, the Activity with Plasma is 18 µM.

As for `Cc1cc2cc(N/C(=N\C(=O)c3nnn(C)n3)N[C@H]3CCCCN(CC(=O)N4CCCC4)C3=O)ccc2o1`, the Activity in the assay on Plasma came out at 28 µM.

For the compound `Cc1cc2cc(N/C(=N\C(=O)c3ccc(C(N)=O)nc3)N[C@H]3CCCCN(CC(=O)N4CCCC4)C3=O)ccc2o1`, the figures for the IC50 against Cytochrome P450 3A4, on Cytochrome P450 2C19 and against Cytochrome P450 2C9 were 18 µM, 13 µM and 22 µM, respectively. The Activity in the assay with Plasma was found to be 5.7 µM.

For `Cc1cc2cc(N/C(=N\C(N)=O)N[C@H]3CCCCN(CC(=O)N4CCCC4)C3=O)ccc2o1`, in the assay with Plasma, the Activity came to 60 µM.

Turning to `Cc1cc2cc(N/C(=N\C(=O)c3ccccc3)N[C@H]3CCCCN(CC(=O)N4CCCC4)C3=O)ccc2o1`, the Activity in the assay with Plasma was 48 µM.

For the compound `Cc1cc2cc(N/C(=N\C(=O)c3ccncc3)N[C@H]3CCCCN(CC(=O)N4CCCC4)C3=O)ccc2o1`, in the assay with Plasma, the Activity came out at 16 µM.

Turning to `CC(=O)/N=C(\Nc1ccc2oc(C)cc2c1)N[C@H]1CCCCN(CC(=O)N2CCCC2)C1=O`, the Activity in the assay on Plasma was found to be 70 µM.

As to `COC(=O)c1cccc(C(=O)/N=C(\Nc2ccc3oc(C)cc3c2)N[C@H]2CCCCN(CC(=O)N3CCCC3)C2=O)c1`, at Coagulation factor X, inhibition was half-maximal at 0.005 µM (IC50). Besides, the Activity with Plasma was 41 µM.

For `Cc1cc2cc(/N=C(/NC#N)N[C@H]3CCCCN(CC(=O)N4CCCC4)C3=O)ccc2o1`, the Activity in the assay with Plasma stood at 32 µM. The figures for the “fold change (FC)” value with Rattus norvegicus [1] and in the assay with Rattus norvegicus [2] were “>=1.8” and not below 1.8, respectively.

On to `Cc1cc2cc(N/C(=N\C(=O)c3ccc(C(N)=O)cc3)N[C@H]3CCCCN(CC(=O)N4CCCC4)C3=O)ccc2o1`, for which the IC50 at Coagulation factor X was 0.003 µM. The Activity in the assay on Plasma is 5 µM. The “fold change (FC)” value in the assay on Rattus norvegicus [2] is listed as “>=3.6”.

On to `COC(=O)c1ccc(C(=O)/N=C(\Nc2ccc3oc(C)cc3c2)N[C@H]2CCCCN(CC(=O)N3CCCC3)C2=O)cc1`, for which the Activity in the assay with Plasma is 18 µM.

On Coagulation factor X, `Cc1cc2cc(N/C(=N\C(=O)c3ccc(C(=O)N(C)C)cc3)N[C@H]3CCCCN(CC(=O)N4CCCC4)C3=O)ccc2o1` registered an IC50 of 0.003 µM. The Activity in the assay with Plasma was determined as 4 µM. In addition, the “fold change (FC)” value with Rattus norvegicus [2] is “>=3.6”.

On to `Cc1cc2cc(N/C(=N\C(=O)c3ccc[n+]([O-])c3)N[C@H]3CCCCN(CC(=O)N4CCCC4)C3=O)ccc2o1`, for which the IC50 at Cytochrome P450 3A4 came to 0.9 µM; against Cytochrome P450 2C19 it was 128 µM; against Coagulation factor X it was 0.01 µM; on Cytochrome P450 2C9, 122 µM. In addition, the Activity in the assay on Plasma was 3 µM.

For the compound `Cc1cc2cc(/N=C(/NC(=O)c3cccnc3)N[C@H]3CCCCN(CC(=O)N4CCCC4)C3=O)ccc2o1`, the IC50 came out at 0.3 µM against Cytochrome P450 3A4, 8 µM on Cytochrome P450 2C19 and 10 µM against Cytochrome P450 2C9. In addition, the Activity with Plasma worked out at 7 µM. Also, the “fold change (FC)” value in the assay with Rattus norvegicus [1] is “>=3.2”.

As to `Cc1cc2cc(N/C(=N\C(=O)c3ccc(Cl)nc3)N[C@H]3CCCCN(CC(=O)N4CCCC4)C3=O)ccc2o1`, the IC50 against Cytochrome P450 3A4 worked out at 8 µM; on Cytochrome P450 2C19, 22 µM; against Cytochrome P450 2C9 it was 12 µM. Also, the Activity with Plasma was found to be 14 µM.

As for `Cc1cc2cc(N/C(=N\C(=O)c3cccc(C(N)=O)c3)N[C@H]3CCCCN(CC(=O)N4CCCC4)C3=O)ccc2o1`, 0.018 µM corresponded to half-maximal inhibition against Coagulation factor X (IC50). Moreover, the Activity in the assay with Plasma is 7 µM.

Compound `Cc1cc2cc(N/C(=N\S(C)(=O)=O)N[C@H]3CCCCN(CC(=O)N4CCCC4)C3=O)ccc2o1` came in with an IC50 against Coagulation factor X of 0.01 µM. Moreover, in the assay with Plasma, the Activity was 60 µM.

Consider `Cc1cc2cc(N/C(=N\C(=O)c3ccc(C(=O)O)nc3)N[C@H]3CCCCN(CC(=O)N4CCCC4)C3=O)ccc2o1`, for which the IC50 is 87 µM on Cytochrome P450 3A4, 47 µM against Cytochrome P450 2C19 and 122 µM against Cytochrome P450 2C9. The Activity in the assay with Plasma came out at 6.8 µM.

With `Cc1ccc(C(=O)/N=C(\Nc2ccc3oc(C)cc3c2)N[C@H]2CCCCN(CC(=O)N3CCCC3)C2=O)cn1`, the IC50 worked out at 7 µM against Cytochrome P450 3A4, 27 µM at Cytochrome P450 2C19 and 9 µM at Cytochrome P450 2C9. Moreover, the Activity in the assay with Plasma was found to be 12 µM.

As to `Cc1cc2cc(N/C(=N/[N+](=O)[O-])N[C@H]3CCCCN(CC(=O)N4CCCC4)C3=O)ccc2o1`, on Coagulation factor X, the IC50 amounted to 0.025 µM. For the same compound, the Activity in the assay with Plasma was more than 50 µM.

Turning to `Cc1cc2cc(N/C(=N\C(=O)c3cccc(C(=O)N(C)C)c3)N[C@H]3CCCCN(CC(=O)N4CCCC4)C3=O)ccc2o1`, inhibition on Coagulation factor X was half-maximal at 0.01 µM (IC50). The Activity with Plasma was 8 µM.

Take `CCOC(=O)/N=C(\Nc1ccc2oc(C)cc2c1)N[C@H]1CCCCN(CC(=O)N2CCCC2)C1=O`: the Activity in the assay with Plasma was found to be 34 µM.

For `Cc1cc2cc(N/C(=N\C(=O)N(C)C)N[C@H]3CCCCN(CC(=O)N4CCCC4)C3=O)ccc2o1`, in the assay on Plasma, the Activity worked out at 55 µM.

For `Cc1cc2cc(N/C(=N\C(=O)c3cccc(Cl)c3)N[C@H]3CCCCN(CC(=O)N4CCCC4)C3=O)ccc2o1`, the Activity in the assay with Plasma was more than 50 µM.

As for `Cc1cc2cc(N/C(=N\C(=O)c3ccc(C(=O)O)cc3)N[C@H]3CCCCN(CC(=O)N4CCCC4)C3=O)ccc2o1`, in the assay on Plasma, the Activity is 5 µM.

For the compound `Cc1cc2cc(N/C(=N\S(N)(=O)=O)N[C@H]3CCCCN(CC(=O)N4CCCC4)C3=O)ccc2o1`, on Coagulation factor X, the midpoint of inhibition, the IC50, lay at 0.012 µM. Besides, the Activity in the assay with Plasma was more than 50 µM.

For the compound `CNC(=O)c1ccc(C(=O)/N=C(\Nc2ccc3oc(C)cc3c2)N[C@H]2CCCCN(CC(=O)N3CCCC3)C2=O)cn1`, the values for the concentration for half-maximal inhibition (IC50) on Cytochrome P450 3A4, on Cytochrome P450 2C19 and against Cytochrome P450 2C9 were 18 µM, 12 µM and 24 µM, respectively. Also, the Activity in the assay with Plasma stood at 3 µM.

For the compound `Cc1cc2cc(N/C(=N\C(=O)c3cncc(C(N)=O)c3)N[C@H]3CCCCN(CC(=O)N4CCCC4)C3=O)ccc2o1`, the half-inhibitory concentration (IC50) worked out at 0.4 µM against Cytochrome P450 3A4, 37 µM against Cytochrome P450 2C19 and 10 µM on Cytochrome P450 2C9. Also, the Activity in the assay with Plasma worked out at 7 µM.

For `Cc1cc2cc(N/C(=N\C(=O)c3cnn(C)c3)N[C@H]3CCCCN(CC(=O)N4CCCC4)C3=O)ccc2o1`, in the assay on Plasma, the Activity came to 11 µM.
